V-ATPase pH: regulators of yeast V-ATPase proton transport; AID 504577; 0.37% of 350,000 active; response, % at 10 µM; S. cerevisiae, pHLuorin cytosolic pH fluorescence; in the data active means response mostly above about 7.3%, no sharp cut-off; inactive means mostly below about 5.4%; further: actives read high
NRP1-CendR mod: NRP-1/CendR interaction modulation | FAM-RPARPAR peptide binding to NRP-1, fluorescence polarization | inhibition, % at 25 µM | 0.85% of 360,000 active | AID 602438;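 active means inhibition or corrected inhibition above about 18%, plus a signal ratio from 0.5 to 1.5, limit read from the data, passing the limit was not always enough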
Target sequence (O14786 whole entry, looked up): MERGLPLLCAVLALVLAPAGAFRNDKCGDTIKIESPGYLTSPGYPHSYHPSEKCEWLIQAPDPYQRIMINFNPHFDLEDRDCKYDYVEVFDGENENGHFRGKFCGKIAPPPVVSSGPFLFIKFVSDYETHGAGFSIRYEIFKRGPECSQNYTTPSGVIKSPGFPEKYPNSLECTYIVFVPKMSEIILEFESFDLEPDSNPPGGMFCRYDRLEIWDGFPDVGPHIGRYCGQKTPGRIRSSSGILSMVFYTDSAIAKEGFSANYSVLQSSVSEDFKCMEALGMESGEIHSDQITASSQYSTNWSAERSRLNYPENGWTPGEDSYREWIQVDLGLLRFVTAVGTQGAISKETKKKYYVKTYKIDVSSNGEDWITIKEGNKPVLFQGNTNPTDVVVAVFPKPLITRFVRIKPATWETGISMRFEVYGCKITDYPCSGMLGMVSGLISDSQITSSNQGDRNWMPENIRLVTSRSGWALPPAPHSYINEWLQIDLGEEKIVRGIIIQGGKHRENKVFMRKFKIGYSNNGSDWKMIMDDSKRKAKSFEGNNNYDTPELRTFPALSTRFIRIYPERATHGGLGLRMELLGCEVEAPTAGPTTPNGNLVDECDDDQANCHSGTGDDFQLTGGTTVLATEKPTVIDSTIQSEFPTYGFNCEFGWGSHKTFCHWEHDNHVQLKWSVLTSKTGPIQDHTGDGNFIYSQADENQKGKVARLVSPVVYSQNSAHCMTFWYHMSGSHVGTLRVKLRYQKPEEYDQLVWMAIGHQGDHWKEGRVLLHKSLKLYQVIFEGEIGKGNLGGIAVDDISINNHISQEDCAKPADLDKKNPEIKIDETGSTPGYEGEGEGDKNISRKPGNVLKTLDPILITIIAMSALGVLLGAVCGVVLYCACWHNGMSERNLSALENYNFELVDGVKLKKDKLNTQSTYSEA
AI-2 QS mod: modulators of Vibrio harveyi AI-2 quorum sensing system; Vibrio harveyi JMH597 AI-2 luminescence/OD600 ratio, 9 h; hits give low values; strain lacks LuxN and CqsS sensors; 0 = neutral-control median; activity change, % at 7.5 µM; 0.4% of 300,000 active; in the data active means activity change below about -75%, passing the limit was not always enough;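 further: luminescence divided by OD600 gain over 9 h not by final OD600 alone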
HIF activator: HIF pathway transcriptional activation. U2OS HRE-luciferase reporter, luminescence; normalized: DMSO 0%, desferrioxamine 100%. activation, % at 7.5 µM (by protocol). 0.32% of 300,000 active. AID 1910;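 active means mean activation of at least 10% of the iron chelator positive control signal, with at least half of replicates also reaching 10%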
Yeast superoxide: lowers age-related superoxide in aged yeast cells. S. cerevisiae aged cells, superoxide DHE fluorescence; hits give low values. superoxide response (% of plate mean), % at 10 µM. 0.18% of 330,000 active. AID 2690;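 active means superoxide response under a set limit, about three screen SD below normal, cut at about 65% in these data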;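 further: yeast aged for seven days with compound at 30 °C before DHE staining; 100% = average MFI of all compound-treated wells on the plate with controls excluded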
T cruzi inh: T. cruzi replication inhibition. T. cruzi beta-gal in NIH3T3, luminescence, 90 h. inhibition, % (concentration not given with the values). 1.4% of 300,000 active;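 active means mean inhibition across valid replicates above about 55%, limit read from the data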;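 further: signal also drops with host cell toxicity which is not excluded here; 0% = plate median of DMSO wells and 100% = zero luminescence signal; higher percent means less beta-gal luminescence so fewer parasites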
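assay system = mouse NIH/3T3 fibroblasts infected with β-gal-expressing T. cruzi Tulahuen C4 | input = 5,000 NIH/3T3 host cells per well | buffer or medium = DMEM plus 2% FBS | timing = 3 h host attachment, then at least 90 h co-culture | measured by = GalScreen luminescence, 60 min | evaluation = luminescence reflecting intracellular parasite burden, expressed as percent inhibition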
Active calls of the source: *; i = inactive; nt = no result given. Sampled rows, rich in hits. Any-hit rate of the full collection: about 3%.

SMILES	V-ATPase pH	NRP1-CendR mod	AI-2 QS mod	HIF activator	Yeast superoxide	T cruzi inh
Cc1cc(-c2cc(C(=O)O)c3ccccc3n2)c(C)s1	-3	4	19	0	105	-7
CC(CCc1ccccc1)NC(=O)COC(=O)c1ccc(NC(N)=O)cc1 (stereo unspecified)	0	-2	8	-3	117	-10
Nc1cc(Br)c(N)c(Br)c1	5	-4	12	0	106	26
COc1ccc(NC(=O)CSc2nc(=O)n(CCN3CCOCC3)c3c2CCCC3)c(OC)c1	-3	16	16	0	100	-10
C[C@H]1CCC[C@]2(O[C@@H](CCO)C[C@@H](O)[C@@H]2O)O1	-4	5	19	1	116	-18
CC(C)N(C(=O)[C@H]1C[C@H](CC(=O)NCCN2CCOCC2)C(=O)N2CCc3c([nH]c4cc(CCC(=O)N(C)C)ccc34)[C@]12C)C(C)C	-1	7	nt	nt	98	nt
Cc1ccccc1C1=NC(c2ccc(F)cc2F)ON1 (stereo unspecified)	1	22*	10	2	105	-6
Nn1c(SCc2ccc(F)cc2)nnc1-c1cccnc1	-1	-18	-71	0	97	-23
Nc1ncnc2[nH]c(=S)[nH]c12	4	29*	nt	nt	nt	nt
COc1cc(Nc2cccc(-c3ccccc3)n2)cc(OC)c1OC	nt	30*	nt	nt	nt	nt
COc1ccc2[nH]c(CN3CCN(CCC(C)C)C(CCO)C3)c(C)c2c1 (stereo unspecified)	3	9	-6	0	108	61*
CCN(CC)c1ccc(NC(=O)COc2ccc(N(C)S(=O)(=O)c3cccs3)cc2)cc1	0	2	13	-1	96	61*
CCOc1ccc(Nc2ccc(N)c(S(=O)(=O)O)c2)cc1	-3	40*	nt	nt	nt	nt
S=C(NCCCNC(=S)Nc1ccccc1)Nc1ccccc1	1	48*	-4	1	113	0
Cc1ccc(C2(O)CN(c3ccccc3C)C3=[N+]2CCS3)cc1 (stereo unspecified)	3	0	4	12*	90	1
COc1ccc(C(O)c2nc(-c3ccc4ccccc4c3)cs2)cc1 (stereo unspecified)	nt	33*	nt	nt	nt	nt
CCO[C@H]1OC(C(=O)Nc2ccccc2)=C[C@@H](c2coc3ccccc3c2=O)[C@@H]1CCCO	-1	8	-1	0	105	2
COc1cc(C)c(C(=O)CC(=O)c2c(C)cc(OC)cc2C)c(C)c1	-3	11	22	4	91	66*
COc1ccc(Cn2cnc([N+](=O)[O-])c2)cc1[N+](=O)[O-]	-2	1	3	-1	127	-1
Cc1ccc(-c2nnc(Nc3ccc(C(=O)N(C)C)cc3)c3ccccc23)cc1S(=O)(=O)NC(C)(C)CO	-4	-14	32	0	102	-5
CCOC(=O)/C(N=Nc1ccc(F)cc1)=C(/O)c1ccc([N+](=O)[O-])cc1	-1	-6	16	14*	83	1
O=C(NCc1ccccc1)c1cccc(S(=O)(=O)N2CCCCC2)c1	1	31*	nt	1	103	1
COc1ccc(C(=O)Nc2ccc(N3CCCCC3)cc2)cc1Br	6	-8	32	2	77	28
CCn1c(=S)[nH]c2c(c1=O)C(C)(C)Cc1ccccc1-2	13*	-6	14	0	nt	10
COc1cccc(NC(=O)CSc2ccc3nnc(CCNC(=O)c4ccccc4)n3n2)c1	-2	20*	33	0	116	-17
SMILES	V-ATPase pH	NRP1-CendR mod	AI-2 QS mod	HIF activator	Yeast superoxide	T cruzi inh
COc1ccc(C=CC(O)CCN2CCC3CCC(C3)C2)cc1 (stereo unspecified)	3	24*	nt	nt	nt	nt
CC1(C)C(=O)C2(CCCCC2)C(=O)OC1c1ccc(O)cc1 (stereo unspecified)	1	12	-2	0	97	16
O=c1oc2c3c4c(cc2s1)CCCN4CCC3	-2	36*	7	0	92	12
Cc1ccc([N+](=O)[O-])cc1N(CC(=O)Nc1ccc(S(=O)(=O)Nc2cccc(C(F)(F)F)c2)cc1)S(C)(=O)=O	3	18	-4	-1	101	61*
CC(Sc1nc(N2CCOCC2)nc(N2CCOCC2)n1)C(=O)Nc1ccccc1 (stereo unspecified)	3	2	5	0	97	-4
COc1cnc(-c2ccccn2)nc1N(C)c1ccccc1	3	10	-24	114*	94	66*
c1ccc(-c2ccccc2OCCCN2CCCC2)cc1	-6	-16	-2	2	118	10
Cc1ccccc1-n1c(SCc2c(C)noc2C)nnc1-c1cccnc1	nt	16	14	0	102	8
CN(CC(=O)Nc1ccc(Cl)c(C(F)(F)F)c1)C(=O)COc1cccc2cccnc12	-4	-2	nt	nt	nt	nt
COc1ccccc1C(=O)N/C(=C\c1cn(S(=O)(=O)N(C)C)c2ccccc12)C(=O)NCCCN1CCOCC1	1	44*	-9	-1	108	8
COc1ccc(CC(=O)N2N=C(C)CC2(O)C(F)(F)F)cc1OC (stereo unspecified)	0	-14	18	nt	116	nt
Cc1ccc(NC(=O)CCN2C(=O)C3C4CCC(C4)C3C2=O)cc1Cl (stereo unspecified)	-3	5	0	0	102	-1
COc1ccc(-c2ccc3c(c2)c(-c2cccs2)c(-c2cc(OC)cc(OC)c2)n3C)cc1	-3	8	nt	nt	122	nt
COc1cc(OC)c2nc(C)c3c(c2c1)N(c1ccc(O)cc1)CC3	0	4	6	16*	92	83*
C=CCC1NS(=O)(=O)OCC1NC(=O)OCC(Cl)(Cl)Cl (stereo unspecified)	5	18	8	0	111	-9
Cn1c(=O)oc2cc(S(=O)(=O)NCCN3CCN(c4ccccc4F)CC3)ccc21	-1	-8	35	0	91	11
COc1cc(NS(=O)(=O)c2ccc(C)c(C)c2)c(OC)cc1Cl	2	27*	15	1	107	-1
CCOc1cc(CN2CCCC(CNC(=O)c3ccc(F)cc3)C2)ccc1OC (stereo unspecified)	3	5	6	1	80	61*
COC(=O)c1cnc(Oc2c(Cl)cc(N)cc2Cl)cc1C(F)(F)F	-4	-1	-4	0	105	20
COc1cccc(C(C(=O)NCC2CCCO2)N(C(=O)Cn2nnc3ccccc32)c2ccc(NC(C)=O)cc2)c1OC (stereo unspecified)	5	10	20	-23	104	-6
CC(C)n1cc(CN2CCCC(CO)(Cc3cccc(Cl)c3)C2)cn1 (stereo unspecified)	-3	1	20	0	98	51
CCCCCOc1ccc(Br)cc1/C(C)=N/NC1=NCCN1	-1	7	-2	1	93	55*
